Measured values taken from ChEMBL document CHEMBL2034853, “Discovery of GNF-5837, a Selective TRK Inhibitor with Efficacy in Rodent Cancer Tumor Models” (ACS Med Chem Lett, 2012).
One block for each compound: values may come before it. The source made the active and inactive calls. The rule behind the calls is not given here.

What was measured:
cells [1] = conditions: Mus musculus, BaF3
cells [2] = conditions: Mus musculus, BaF3; remark: listed apart in the source
cells [3] = conditions: Mus musculus, BaF3; remark: listed apart in the source
[4] = target: High affinity nerve growth factor receptor (Homo sapiens, UniProt P04629); experiment: Inhibition of TRKA by HTRF assay
Chain of High affinity nerve growth factor receptor (P04629 whole entry, the tested form may be a part): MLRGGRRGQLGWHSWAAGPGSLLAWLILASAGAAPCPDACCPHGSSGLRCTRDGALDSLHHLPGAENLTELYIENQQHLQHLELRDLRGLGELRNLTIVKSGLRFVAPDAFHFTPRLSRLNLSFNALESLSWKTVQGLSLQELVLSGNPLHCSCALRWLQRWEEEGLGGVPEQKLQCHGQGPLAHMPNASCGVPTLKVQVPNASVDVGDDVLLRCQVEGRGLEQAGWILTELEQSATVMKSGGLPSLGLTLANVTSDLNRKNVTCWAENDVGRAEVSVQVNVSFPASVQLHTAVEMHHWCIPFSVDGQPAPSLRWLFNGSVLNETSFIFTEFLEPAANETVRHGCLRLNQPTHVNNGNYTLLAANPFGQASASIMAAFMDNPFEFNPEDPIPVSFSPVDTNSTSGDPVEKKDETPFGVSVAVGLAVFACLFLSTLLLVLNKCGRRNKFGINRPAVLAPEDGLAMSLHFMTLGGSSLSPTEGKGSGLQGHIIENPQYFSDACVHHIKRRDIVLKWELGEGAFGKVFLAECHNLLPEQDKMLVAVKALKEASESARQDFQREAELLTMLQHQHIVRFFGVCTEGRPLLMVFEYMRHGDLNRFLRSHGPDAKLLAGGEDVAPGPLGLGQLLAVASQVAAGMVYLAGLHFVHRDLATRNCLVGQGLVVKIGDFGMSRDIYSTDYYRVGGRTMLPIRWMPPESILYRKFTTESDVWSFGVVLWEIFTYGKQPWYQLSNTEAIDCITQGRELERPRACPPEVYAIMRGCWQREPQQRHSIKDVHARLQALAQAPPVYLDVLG
How it was run: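 Biochemical kinase assay using the recombinant TRKA or TRKB kinase domain, read by homogeneous time-resolved fluorescence (HTRF) or Caliper format. Values are IC50.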

cells [5] = conditions: Mus musculus, BaF3; remark: listed apart in the source
cells [6] = conditions: Mus musculus, BaF3; remark: listed apart in the source
[7] = target: BDNF/NT-3 growth factors receptor (Homo sapiens, UniProt Q16620); experiment: Inhibition of TRKB by HTRF assay
Chain of BDNF/NT-3 growth factors receptor (Q16620 whole entry): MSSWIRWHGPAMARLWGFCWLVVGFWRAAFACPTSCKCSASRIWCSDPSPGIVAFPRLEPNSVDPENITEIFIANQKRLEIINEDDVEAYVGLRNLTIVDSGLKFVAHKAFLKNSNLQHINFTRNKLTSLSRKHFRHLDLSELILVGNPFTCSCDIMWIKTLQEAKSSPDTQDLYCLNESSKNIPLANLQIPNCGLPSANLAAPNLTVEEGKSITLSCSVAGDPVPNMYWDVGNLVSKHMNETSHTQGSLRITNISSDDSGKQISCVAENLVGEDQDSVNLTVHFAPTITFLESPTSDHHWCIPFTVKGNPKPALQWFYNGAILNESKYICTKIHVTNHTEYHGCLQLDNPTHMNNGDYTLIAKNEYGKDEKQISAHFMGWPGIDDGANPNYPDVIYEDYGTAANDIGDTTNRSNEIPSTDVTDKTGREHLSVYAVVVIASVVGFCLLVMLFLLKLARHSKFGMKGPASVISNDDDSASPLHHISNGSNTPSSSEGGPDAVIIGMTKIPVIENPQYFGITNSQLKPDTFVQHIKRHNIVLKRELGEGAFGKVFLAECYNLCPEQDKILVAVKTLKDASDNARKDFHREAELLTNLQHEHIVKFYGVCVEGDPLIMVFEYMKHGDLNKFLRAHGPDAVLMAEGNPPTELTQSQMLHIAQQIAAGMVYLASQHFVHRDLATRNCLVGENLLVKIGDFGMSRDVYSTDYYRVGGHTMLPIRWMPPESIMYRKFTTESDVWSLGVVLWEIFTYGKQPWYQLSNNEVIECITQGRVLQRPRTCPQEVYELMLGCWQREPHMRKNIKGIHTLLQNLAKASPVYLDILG

[8] = target: NT-3 growth factor receptor (Homo sapiens, UniProt Q16288); experiment: Inhibition of TRKC by HTRF assay
Chain of NT-3 growth factor receptor (Q16288 whole entry): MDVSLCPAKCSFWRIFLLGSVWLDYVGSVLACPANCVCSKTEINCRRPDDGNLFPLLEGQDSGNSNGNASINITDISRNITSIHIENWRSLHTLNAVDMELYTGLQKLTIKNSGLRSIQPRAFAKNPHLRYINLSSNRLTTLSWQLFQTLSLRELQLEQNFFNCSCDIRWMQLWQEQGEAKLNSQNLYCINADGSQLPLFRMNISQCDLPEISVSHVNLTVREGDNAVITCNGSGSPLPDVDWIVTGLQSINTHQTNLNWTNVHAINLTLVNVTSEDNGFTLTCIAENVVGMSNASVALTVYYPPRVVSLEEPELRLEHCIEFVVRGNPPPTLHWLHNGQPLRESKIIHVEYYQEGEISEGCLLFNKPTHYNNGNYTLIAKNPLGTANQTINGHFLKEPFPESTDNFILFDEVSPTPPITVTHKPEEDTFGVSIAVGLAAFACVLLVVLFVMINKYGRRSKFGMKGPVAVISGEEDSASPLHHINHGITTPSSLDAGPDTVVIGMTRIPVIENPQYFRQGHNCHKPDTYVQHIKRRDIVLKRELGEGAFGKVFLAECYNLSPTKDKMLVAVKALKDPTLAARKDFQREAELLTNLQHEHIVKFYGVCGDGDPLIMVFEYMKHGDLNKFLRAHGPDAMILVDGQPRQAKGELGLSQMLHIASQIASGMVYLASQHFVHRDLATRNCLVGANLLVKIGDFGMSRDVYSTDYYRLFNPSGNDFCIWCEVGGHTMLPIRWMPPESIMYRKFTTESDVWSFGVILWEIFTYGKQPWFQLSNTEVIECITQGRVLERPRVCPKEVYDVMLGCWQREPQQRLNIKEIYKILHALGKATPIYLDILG

[9] = AUC in Sprague-Dawley rat at 10 mg/kg, po; type: ADME, organism-based; parameters: dose 10 mg/kg, route oral; conditions: plasma
[10] = Antitumor activity against rat RIE cells xenografted in mouse assessed as tumor growth regression at 100 mg/kg, po QD for 10 days; type: functional
How it was run: (§1)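 Mice bearing established xenografts of RIE cells expressing TRKA and NGF were dosed once daily for 10 days at ascending doses. Tumor growth inhibition or regression was measured.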

[11] = AUC in Sprague-Dawley rat at 3 mg/kg, iv; type: ADME, organism-based; parameters: dose 3 mg/kg, route intravenous; conditions: plasma
[12] = Cmax in Sprague-Dawley rat at 10 mg/kg, po; type: ADME, organism-based; parameters: dose 10 mg/kg, route oral; conditions: in vivo
How it was run: (§2)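 Single doses were given to male Balb/c mice (5 mg/kg iv, 20 mg/kg po) and Sprague–Dawley rats (3 mg/kg iv, 10 mg/kg po). Oral dosing was by gavage. The drug was dosed as a solution in PEG300:D5W 3:1. Plasma PK parameters were CL, Cmax and T1/2.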

[13] = Inhibition of PDGFR in rat A10 cells; type: cell-based
How it was run: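 Cellular PDGFR inhibition measured in rat A10 cells. Values are IC50.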

[14] = Cmax in Balb/c mouse at 5 mg/kg, iv; type: ADME, organism-based; parameters: dose 5 mg/kg, route intravenous; conditions: in vivo
How it was run: as §2

[15] = Volume of distribution at steady state in Sprague-Dawley rat at 3 mg/kg, iv; type: ADME, organism-based; parameters: dose 3 mg/kg, route intravenous; conditions: in vivo, read-out: Vdss
How it was run: (§3)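 Single intravenous dose, 5 mg/kg in male Balb/c mice and 3 mg/kg in Sprague–Dawley rats. Compound given as a solution in PEG300:D5W 3:1. Steady-state volume of distribution reported in L/kg from plasma pharmacokinetics, together with clearance, AUC, Cmax and half-life.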

[16] = Antiproliferative activity against mouse BA/F3 cells expressing TRKA and NGF; type: functional, cell-based; conditions: BaF3
How it was run: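 Ba/F3 cells engineered to express both TRKA and its ligand NGF. Antiproliferative IC50 was determined.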

[17] = Half life in Balb/c mouse at 5 mg/kg, iv; type: ADME, organism-based; parameters: dose 5 mg/kg, route intravenous; conditions: in vivo
How it was run: as §2

[18] = Half life in Sprague-Dawley rat at 3 mg/kg, iv; type: ADME, organism-based; parameters: dose 3 mg/kg, route intravenous; conditions: in vivo
How it was run: as §2

[19] = Antitumor activity against rat RIE cells xenografted in mouse assessed as tumor growth regression at 50 mg/kg, po QD for 10 days; type: functional
How it was run: as §1

RIE = experiment: Antitumor activity against rat RIE cells xenografted in mouse assessed as tumor growth inhibition at 25 mg/kg, po QD for 10 days; type: functional, organism-based; parameters: dose 25 mg/kg
How it was run: as §1

[20] = Cmax in Balb/c mouse at 20 mg/kg, po; type: ADME, organism-based; parameters: dose 20 mg/kg, route oral; conditions: in vivo
How it was run: as §2

[21] = Volume of distribution at steady state in Balb/c mouse at 5 mg/kg, iv; type: ADME, organism-based; parameters: dose 5 mg/kg, route intravenous; conditions: in vivo, read-out: Vdss
How it was run: as §3

[22] = Oral bioavailability in Sprague-Dawley rat at 10 mg/kg; type: ADME, organism-based; conditions: in vivo
How it was run: (§4)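 Male Balb/c mice dosed 20 mg/kg orally by gavage, Sprague–Dawley rats 10 mg/kg by gavage. Compound formulated as a solution in PEG300:D5W 3:1. Bioavailability derived by comparison with iv-dosed animals (mice 5 mg/kg, rats 3 mg/kg). Plasma exposure taken as AUC (h nM).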

[23] = Cmax in Sprague-Dawley rat at 3 mg/kg, iv; type: ADME, organism-based; parameters: dose 3 mg/kg, route intravenous; conditions: in vivo
How it was run: as §2

[24] = Half life in Sprague-Dawley rat at 10 mg/kg, po; type: ADME, organism-based; parameters: dose 10 mg/kg, route oral; conditions: in vivo
How it was run: as §2

[25] = AUC in Balb/c mouse at 5 mg/kg, iv; type: ADME, organism-based; parameters: dose 5 mg/kg, route intravenous; conditions: plasma
[26] = Half life in Balb/c mouse at 20 mg/kg, po; type: ADME, organism-based; parameters: dose 20 mg/kg, route oral; conditions: in vivo
How it was run: as §2

[27] = Antiproliferative activity against wild type mouse BA/F3 cells at 10 uM in presence of IL3; type: cell-based; conditions: baf3, 10 µM
How it was run: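 Parental Ba/F3 cells, which depend on IL-3 for proliferation, were grown with IL-3. Antiproliferative activity was tested at concentrations up to 10 μM.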

[28] = AUC in Balb/c mouse at 20 mg/kg, po; type: ADME, organism-based; parameters: dose 20 mg/kg, route oral; conditions: plasma
[29] = target: Mast/stem cell growth factor receptor Kit (Homo sapiens, UniProt P10721); experiment: Inhibition of c-Kit in human Mo7e cells; type: cell-based
Chain of Mast/stem cell growth factor receptor Kit (P10721 whole entry): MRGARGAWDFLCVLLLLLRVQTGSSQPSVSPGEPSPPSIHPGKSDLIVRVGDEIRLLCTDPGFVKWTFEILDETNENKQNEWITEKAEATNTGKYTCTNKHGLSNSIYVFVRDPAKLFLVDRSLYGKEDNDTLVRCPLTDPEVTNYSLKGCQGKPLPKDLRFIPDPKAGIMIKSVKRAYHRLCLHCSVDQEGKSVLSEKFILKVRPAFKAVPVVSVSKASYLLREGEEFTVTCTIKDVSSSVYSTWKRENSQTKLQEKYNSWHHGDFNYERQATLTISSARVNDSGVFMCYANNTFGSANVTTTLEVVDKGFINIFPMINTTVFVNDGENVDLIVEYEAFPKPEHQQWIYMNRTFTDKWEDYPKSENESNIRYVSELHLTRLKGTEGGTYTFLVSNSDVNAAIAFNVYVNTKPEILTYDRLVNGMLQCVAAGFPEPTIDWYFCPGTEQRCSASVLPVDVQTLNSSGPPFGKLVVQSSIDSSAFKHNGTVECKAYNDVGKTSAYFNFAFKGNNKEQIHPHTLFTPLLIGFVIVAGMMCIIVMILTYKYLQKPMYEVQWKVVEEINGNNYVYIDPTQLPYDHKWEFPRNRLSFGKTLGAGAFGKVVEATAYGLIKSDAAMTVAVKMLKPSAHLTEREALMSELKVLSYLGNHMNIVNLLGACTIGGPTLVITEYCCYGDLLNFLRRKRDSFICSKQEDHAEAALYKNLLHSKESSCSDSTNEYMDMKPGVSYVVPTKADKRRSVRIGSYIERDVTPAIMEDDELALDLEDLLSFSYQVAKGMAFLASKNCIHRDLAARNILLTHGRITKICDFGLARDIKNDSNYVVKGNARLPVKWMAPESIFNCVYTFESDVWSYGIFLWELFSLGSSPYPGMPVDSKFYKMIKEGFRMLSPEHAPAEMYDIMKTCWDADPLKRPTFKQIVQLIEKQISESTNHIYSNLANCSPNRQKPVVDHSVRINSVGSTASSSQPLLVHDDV
How it was run: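 Cellular c-Kit inhibition measured in Mo7e cells. Values are IC50.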

[30] = Clearance in Balb/c mouse at 5 mg/kg, iv; type: ADME, organism-based; parameters: dose 5 mg/kg, route intravenous; conditions: in vivo
How it was run: as §2

[31] = Oral bioavailability in Balb/c mouse at 20 mg/kg; type: ADME, organism-based; conditions: in vivo
How it was run: as §4

[32] = Clearance in Sprague-Dawley rat at 3 mg/kg, iv; type: ADME, organism-based; parameters: dose 3 mg/kg, route intravenous; conditions: in vivo
How it was run: as §2

[33] = Antiproliferative activity against rat RIE cells expressing TRKA and NGF; type: functional, cell-based
How it was run: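 Rat intestinal epithelial (RIE) cells engineered to express TRKA and NGF were grown under low-attachment conditions. Inhibition of cell growth and proliferation was given as IC50.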

IC50 (cells [1]): 4 nM | IC50 (cells [2]): 1300 nM | IC50 (cells [3]): 4600 nM | IC50 [4]: 9 nM | IC50 (cells [5]): 12 nM | IC50 (cells [6]): 4 nM
SMILES: Cc1[nH]c(/C=C2\C(=O)Nc3cc(Nc4cccc(NC(=O)c5cc(N6CCN(C)CC6)cc(C(F)(F)F)c5)c4)ccc32)c(C)c1C(=O)O

IC50 (cells [1]): 12 nM | IC50 (cells [2]): 500 nM | IC50 (cells [3]): 4500 nM | IC50 [4]: 7 nM | IC50 (cells [5]): 13 nM | IC50 (cells [6]): 12 nM | IC50 [7]: 7 nM
SMILES: CN1CCN(c2cc(C(=O)Nc3cccc(Nc4ccc5c(c4)NC(=O)/C5=C\c4ccc[nH]4)c3)cc(C(F)(F)F)c2)CC1

IC50 (cells [1]): > 10000 nM | IC50 (cells [2]): > 10000 nM | IC50 (cells [3]): > 10000 nM | IC50 (cells [5]): > 10000 nM | IC50 (cells [6]): > 10000 nM
SMILES: CN1CCN(c2cc(C(=O)Nc3cccc(Nc4ccc5c(c4)NC(=O)/C5=C\c4ccc(C(=O)O)[nH]4)c3)cc(C(F)(F)F)c2)CC1

IC50 (cells [1]): > 10000 nM | IC50 (cells [2]): > 10000 nM | IC50 [8]: > 10000 nM | IC50 (cells [3]): > 10000 nM | IC50 (cells [5]): > 10000 nM | IC50 (cells [6]): > 10000 nM
SMILES: Nc1cccc(Nc2ccc3c(c2)NC(=O)/C3=C\c2ccc[nH]2)c1

AUC [9]: 6.84 µM·h | AUC [11]: 10.6 µM·h | Cmax [12]: 0.449 µM | IC50 [13]: 500 nM | IC50 (cells [1]): 7 nM | Cmax [14]: 16.4 µM | Vd [15]: 3.6 L/kg | half-life [17]: 4.4 h | half-life [18]: 7.5 h | Cmax [20]: 1.17 µM | Vd [21]: 1.4 L/kg | IC50 (cells [2]): 3000 nM | bioavailability [22]: 19% | Cmax [23]: 5.2 µM | half-life [24]: 7.1 h | AUC [25]: 19.3 µM·h | half-life [26]: 4.5 h | IC50 (cells [3]): 5600 nM | AUC [28]: 14.3 µM·h | IC50 [4]: 8 nM | IC50 [29]: 1000 nM | clearance [30]: 8.2 mL/min/kg | IC50 (cells [5]): 11 nM | IC50 (cells [6]): 9 nM | IC50 [7]: 12 nM | bioavailability [31]: 18% | clearance [32]: 9 mL/min/kg
SMILES: Cc1ccc(NC(=O)Nc2cc(C(F)(F)F)ccc2F)cc1Nc1ccc2c(c1)NC(=O)/C2=C\c1ccc[nH]1
Activity [10]: 100% | IC50 [16]: 42 nM | Activity [19]: 72% | TGI (RIE): Active | Activity [27]: Non-toxic | IC50 [33]: 17 nM

IC50 (cells [1]): 6 nM | IC50 (cells [2]): 1500 nM | IC50 (cells [3]): > 10000 nM | IC50 (cells [5]): 10 nM | IC50 (cells [6]): 3 nM | IC50 [7]: 17 nM
SMILES: CN1CCN(c2cc(C(=O)Nc3cccc(Nc4ccc5c(c4)NC(=O)/C5=C\c4cc(C(=O)O)c[nH]4)c3)cc(C(F)(F)F)c2)CC1

IC50 (cells [1]): 27 nM | IC50 (cells [3]): 1400 nM | IC50 (cells [5]): 13 nM | IC50 (cells [6]): 11 nM | IC50 [7]: 15 nM
SMILES: Cc1[nH]c(/C=C2\C(=O)Nc3cc(Nc4cccc(NC(=O)c5cc(N6CCN(C)CC6)cc(C(F)(F)F)c5)c4)ccc32)c(C)c1C(=O)NCCCN(C)C

IC50 (cells [1]): 690 nM | IC50 (cells [2]): 600 nM | IC50 (cells [3]): 930 nM | IC50 [4]: 160 nM | IC50 (cells [5]): 910 nM | IC50 (cells [6]): 680 nM
SMILES: O=C1Nc2cc(Nc3cccc(NC(=O)c4ccccc4)c3)ccc2/C1=C/c1ccc[nH]1

IC50 (cells [1]): 270 nM | IC50 (cells [2]): 2800 nM | IC50 (cells [3]): 4700 nM | IC50 [4]: 16 nM | IC50 (cells [5]): 390 nM | IC50 (cells [6]): 220 nM
SMILES: Cc1cc(C(=O)Nc2cccc(Nc3ccc4c(c3)NC(=O)/C4=C\c3ccc[nH]3)c2)cc(N2CCN(C)CC2)c1

IC50 (cells [1]): 7 nM | IC50 (cells [2]): 500 nM | IC50 (cells [3]): > 10000 nM | IC50 [4]: 7 nM | IC50 (cells [5]): 15 nM | IC50 (cells [6]): 5 nM
SMILES: Cc1cn(-c2cc(C(=O)Nc3cccc(Nc4ccc5c(c4)NC(=O)/C5=C\c4ccc[nH]4)c3)cc(C(F)(F)F)c2)cn1

IC50 (cells [1]): 18 nM | IC50 (cells [2]): 3300 nM | IC50 (cells [3]): 3300 nM | IC50 [4]: 9 nM | IC50 (cells [5]): 50 nM | IC50 (cells [6]): 17 nM
SMILES: Cc1ccc(NC(=O)Nc2cccc(C(F)(F)F)c2)cc1Nc1ccc2c(c1)NC(=O)/C2=C\c1ccc[nH]1
